From ChEMBL document CHEMBL5038590, “Discovery of G Protein-Biased Ligands against 5-HT7R” (J Med Chem, 2021)

What was measured:
[1] = Stability of compound in human liver microsomes assessed as compound remaining at 1 uM preincubated for 5 mins followed by addition of NADPH generating system and incubated for 30 mins by LC/MS relative to control; type: ADME, Microsome; settings: time 35 min, read-out: Stability
Procedure, shortened: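 Human liver microsomes (0.5 mg/mL) in 0.1 M phosphate pH 7.4 with compound at 1 μM. Preincubated 5 min at 37 °C, then NADPH-generating system added and incubated 30 min at 37 °C. Quenched with acetonitrile containing internal standard, centrifuged, and supernatant analysed by LC/MS as percent compound remaining; verapamil as reference.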

[2] = biological target: 5-hydroxytryptamine receptor 2A (Homo sapiens, UniProt P28223); assay: Binding affinity to 5-HT2AR (unknown origin)
Sequence of 5-hydroxytryptamine receptor 2A (P28223 whole entry): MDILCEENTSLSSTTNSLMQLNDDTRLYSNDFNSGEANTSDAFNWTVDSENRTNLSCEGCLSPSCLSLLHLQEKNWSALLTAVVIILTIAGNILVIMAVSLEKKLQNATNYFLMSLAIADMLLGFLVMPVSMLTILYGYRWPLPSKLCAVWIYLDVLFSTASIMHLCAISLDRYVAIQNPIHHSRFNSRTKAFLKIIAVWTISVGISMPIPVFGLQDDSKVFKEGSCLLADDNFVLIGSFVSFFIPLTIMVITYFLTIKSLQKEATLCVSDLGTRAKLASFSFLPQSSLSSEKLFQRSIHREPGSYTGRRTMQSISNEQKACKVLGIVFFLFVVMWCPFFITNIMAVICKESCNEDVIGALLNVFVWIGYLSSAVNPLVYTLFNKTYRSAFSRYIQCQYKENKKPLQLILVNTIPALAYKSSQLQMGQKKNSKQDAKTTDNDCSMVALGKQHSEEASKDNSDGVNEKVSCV
Procedure, shortened: (§1)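 Run by the NIMH Psychoactive Drug Screening Program as competition radioligand binding on crude membranes of cells expressing the recombinant receptor. Eleven dilutions (0.05 nM–50 μM, prepared at 5× assay concentration) were made in 50 mM Tris-HCl, 10 mM MgCl₂, 1 mM EDTA, pH 7.4. Incubation was 1.5 h at rt in the dark, followed by GF/B filtration (0.3% PEI) and scintillation counting. IC₅₀ was converted to Ki; at least triplicate.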

[3] = biological target: CYP2C9 (Homo sapiens, UniProt P11712); assay: Inhibition of CYP2C9 in human liver microsomes assessed as remaining activity at 10 uM using diclofenac as substrate preincubated for 5 mins followed by addition of NADPH generating system and incubated for 15 mins by LC/MS relative to control; type: ADME; settings: probe diclofenac, time 20 min, read-out: Activity
Sequence of CYP2C9 (P11712 whole entry): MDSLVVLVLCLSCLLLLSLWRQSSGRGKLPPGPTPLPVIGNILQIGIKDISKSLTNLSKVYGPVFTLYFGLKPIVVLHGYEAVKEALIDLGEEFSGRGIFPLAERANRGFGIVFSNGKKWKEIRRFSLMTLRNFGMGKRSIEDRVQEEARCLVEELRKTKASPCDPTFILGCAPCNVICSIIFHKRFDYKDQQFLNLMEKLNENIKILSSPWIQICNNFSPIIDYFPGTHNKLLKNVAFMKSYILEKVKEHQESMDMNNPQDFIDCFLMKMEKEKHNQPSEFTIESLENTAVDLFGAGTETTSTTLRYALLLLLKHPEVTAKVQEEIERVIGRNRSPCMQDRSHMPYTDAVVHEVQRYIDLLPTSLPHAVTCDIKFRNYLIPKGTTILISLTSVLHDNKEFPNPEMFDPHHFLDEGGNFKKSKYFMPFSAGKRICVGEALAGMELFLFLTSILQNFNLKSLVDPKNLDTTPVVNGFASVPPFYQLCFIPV
Procedure, shortened: (§2)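 Human liver microsomes (0.25 mg/mL) in 0.1 M phosphate pH 7.4 with a five-substrate cocktail: phenacetin 50 μM, diclofenac 10 μM, S-mephenytoin 100 μM, dextromethorphan 5 μM, midazolam 2.5 μM. Compound at 0 (control) or 10 μM. Preincubated 5 min at 37 °C, NADPH-generating system added, 15 min at 37 °C. Stopped with acetonitrile plus internal standard; substrate metabolites measured by LC/MS.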

[4] = biological target: T1, CYP1A2 (Homo sapiens, UniProt P05177); assay: Inhibition of CYP1A2 in human liver microsomes assessed as remaining activity at 10 uM using phenacetin as substrate preincubated for 5 mins followed by addition of NADPH generating system and incubated for 15 mins by LC/MS relative to control; type: ADME; settings: probe phenacetin, time 20 min, read-out: Activity; procedure, shortened: as §2
T1 sequence (P05177 whole entry): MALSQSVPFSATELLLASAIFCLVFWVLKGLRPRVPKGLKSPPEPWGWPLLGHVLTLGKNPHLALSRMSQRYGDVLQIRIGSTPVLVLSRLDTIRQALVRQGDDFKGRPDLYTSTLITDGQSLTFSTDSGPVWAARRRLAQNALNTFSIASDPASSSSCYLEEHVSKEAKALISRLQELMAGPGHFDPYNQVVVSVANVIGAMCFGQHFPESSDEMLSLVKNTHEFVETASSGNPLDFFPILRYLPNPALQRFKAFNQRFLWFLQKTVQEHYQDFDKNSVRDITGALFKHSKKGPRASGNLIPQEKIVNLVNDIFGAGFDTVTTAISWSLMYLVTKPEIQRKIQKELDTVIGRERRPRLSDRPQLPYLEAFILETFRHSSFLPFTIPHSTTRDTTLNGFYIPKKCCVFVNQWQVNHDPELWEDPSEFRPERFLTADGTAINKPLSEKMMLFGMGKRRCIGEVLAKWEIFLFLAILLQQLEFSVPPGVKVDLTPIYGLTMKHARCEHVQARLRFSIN

[5] = biological target: 5-hydroxytryptamine receptor 1D (Homo sapiens, UniProt P28221); assay: Binding affinity to 5-HT1DR (unknown origin); procedure, shortened: as §1
Sequence of 5-hydroxytryptamine receptor 1D (P28221 whole entry): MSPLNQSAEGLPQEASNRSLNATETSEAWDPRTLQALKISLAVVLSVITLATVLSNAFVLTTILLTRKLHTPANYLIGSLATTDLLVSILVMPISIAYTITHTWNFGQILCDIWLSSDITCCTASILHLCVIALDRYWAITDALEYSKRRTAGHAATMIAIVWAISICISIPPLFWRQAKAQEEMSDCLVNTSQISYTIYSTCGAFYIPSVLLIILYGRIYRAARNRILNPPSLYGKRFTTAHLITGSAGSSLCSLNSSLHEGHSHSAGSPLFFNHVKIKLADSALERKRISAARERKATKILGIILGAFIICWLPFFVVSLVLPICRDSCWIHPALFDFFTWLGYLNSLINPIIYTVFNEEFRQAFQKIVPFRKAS

[6] = biological target: 5-hydroxytryptamine receptor 2B (Homo sapiens, UniProt P41595); assay: Binding affinity to 5-HT2BR (unknown origin); procedure, shortened: as §1
Sequence of 5-hydroxytryptamine receptor 2B (P41595 whole entry): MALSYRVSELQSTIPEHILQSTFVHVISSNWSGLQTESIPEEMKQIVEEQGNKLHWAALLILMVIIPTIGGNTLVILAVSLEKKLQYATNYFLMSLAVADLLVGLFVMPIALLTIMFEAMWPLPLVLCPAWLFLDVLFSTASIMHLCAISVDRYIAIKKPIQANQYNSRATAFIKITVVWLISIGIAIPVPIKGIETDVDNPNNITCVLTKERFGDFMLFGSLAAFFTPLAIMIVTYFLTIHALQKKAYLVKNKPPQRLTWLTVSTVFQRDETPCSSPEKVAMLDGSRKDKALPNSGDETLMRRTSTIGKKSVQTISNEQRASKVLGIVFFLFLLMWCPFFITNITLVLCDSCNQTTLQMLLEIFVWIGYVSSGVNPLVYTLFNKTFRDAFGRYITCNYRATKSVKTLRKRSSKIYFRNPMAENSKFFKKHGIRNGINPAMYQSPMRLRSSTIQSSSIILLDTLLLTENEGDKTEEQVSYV

[7] = Tmax in ICR mouse plasma at 10 mg/kg, ip measured upto 8 hrs by LC-MS/MS analysis; type: ADME, organism-based
Procedure, shortened: (§3)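 Male ICR mice, 7–8 weeks, 30 ± 5 g; single dose 1 mg/kg iv or 10 mg/kg ip (n = 4 each). Carotid artery blood at 0, 0.08 (iv only), 0.25, 0.5, 1, 2, 4, 6, 8 h. Plasma precipitated with acetonitrile containing internal standard, quantified by LC–MS/MS. Parameters by non-compartmental analysis; AUClast by trapezoidal rule; values mean ± SD.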

[8] = Half life in ICR mouse plasma at 1 mg/kg, iv measured upto 8 hrs by LC-MS/MS; type: ADME, organism-based; procedure, shortened: as §3
[9] = biological target: 5-hydroxytryptamine receptor 6 (Homo sapiens, UniProt P50406); assay: Binding affinity to 5-HT6R (unknown origin); procedure, shortened: as §1
Sequence of 5-hydroxytryptamine receptor 6 (P50406 whole entry): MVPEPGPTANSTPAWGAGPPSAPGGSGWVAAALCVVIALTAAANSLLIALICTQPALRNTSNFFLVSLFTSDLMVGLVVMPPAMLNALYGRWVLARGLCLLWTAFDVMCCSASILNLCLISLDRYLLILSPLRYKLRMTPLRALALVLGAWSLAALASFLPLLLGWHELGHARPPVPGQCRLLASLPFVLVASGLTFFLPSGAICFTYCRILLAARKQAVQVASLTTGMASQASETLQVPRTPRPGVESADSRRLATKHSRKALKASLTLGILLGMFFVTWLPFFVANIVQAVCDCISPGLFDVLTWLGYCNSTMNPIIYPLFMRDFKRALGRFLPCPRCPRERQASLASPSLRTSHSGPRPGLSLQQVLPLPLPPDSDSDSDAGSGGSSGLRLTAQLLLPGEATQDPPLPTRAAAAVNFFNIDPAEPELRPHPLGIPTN

[10] = MRTinfinity in ICR mouse plasma at 1 mg/kg, iv measured upto 8 hrs by LC-MS/MS analysis; type: ADME, organism-based; procedure, shortened: as §3
[11] = system: Mus musculus; assay: Effect on wild type mouse assessed as time taken for duration of self grooming at 5 mg/kg, ip after 30 mins under 40 lux lighting (reference value: 43.7 +/- 10.8 sec); type: functional; settings: 0.5 h
[12] = biological target: CYP3A4 (Homo sapiens, UniProt P08684); assay: Inhibition of CYP3A4 in human liver microsomes assessed as remaining activity at 10 uM using midazolam as substrate preincubated for 5 mins followed by addition of NADPH generating system and incubated for 15 mins by LC/MS relative to control; type: ADME; settings: probe midazolam, time 20 min, read-out: Activity; procedure, shortened: as §2
Sequence of CYP3A4 (P08684 whole entry): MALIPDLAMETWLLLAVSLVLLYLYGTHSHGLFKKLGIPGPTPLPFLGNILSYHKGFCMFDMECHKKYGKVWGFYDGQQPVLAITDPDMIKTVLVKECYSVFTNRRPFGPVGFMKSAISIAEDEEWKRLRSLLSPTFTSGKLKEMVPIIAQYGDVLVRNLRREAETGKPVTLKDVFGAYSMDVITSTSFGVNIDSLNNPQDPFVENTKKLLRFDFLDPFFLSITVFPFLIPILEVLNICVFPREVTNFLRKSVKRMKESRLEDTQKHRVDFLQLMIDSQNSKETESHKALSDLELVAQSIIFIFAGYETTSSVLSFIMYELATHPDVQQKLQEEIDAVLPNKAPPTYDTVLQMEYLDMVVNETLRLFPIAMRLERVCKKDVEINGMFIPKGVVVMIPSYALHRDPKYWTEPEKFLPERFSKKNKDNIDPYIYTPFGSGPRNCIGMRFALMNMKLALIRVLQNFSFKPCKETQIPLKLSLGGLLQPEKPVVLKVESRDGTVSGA

[13] = system: Mus musculus; assay: Effect on shank3-/- mouse model of autism spectrum disorder assessed as time taken for duration of self grooming at 5 mg/kg, ip pretreated for 10 mins in presence of SB269970 followed by compound addition and measured after 30 mins under 40 lux lighting (reference value: 224 +/- 47.4 sec); type: functional; settings: 0.5 h
[14] = biological target: CYP2C19 (Homo sapiens, UniProt P33261); assay: Inhibition of CYP2C19 in human liver microsomes assessed as remaining activity at 10 uM using S-mephenytoin as substrate preincubated for 5 mins followed by addition of NADPH generating system and incubated for 15 mins by LC/MS relative to control; type: ADME; settings: probe S-mephenytoin, time 20 min, read-out: Activity; procedure, shortened: as §2
Sequence of CYP2C19 (P33261 whole entry): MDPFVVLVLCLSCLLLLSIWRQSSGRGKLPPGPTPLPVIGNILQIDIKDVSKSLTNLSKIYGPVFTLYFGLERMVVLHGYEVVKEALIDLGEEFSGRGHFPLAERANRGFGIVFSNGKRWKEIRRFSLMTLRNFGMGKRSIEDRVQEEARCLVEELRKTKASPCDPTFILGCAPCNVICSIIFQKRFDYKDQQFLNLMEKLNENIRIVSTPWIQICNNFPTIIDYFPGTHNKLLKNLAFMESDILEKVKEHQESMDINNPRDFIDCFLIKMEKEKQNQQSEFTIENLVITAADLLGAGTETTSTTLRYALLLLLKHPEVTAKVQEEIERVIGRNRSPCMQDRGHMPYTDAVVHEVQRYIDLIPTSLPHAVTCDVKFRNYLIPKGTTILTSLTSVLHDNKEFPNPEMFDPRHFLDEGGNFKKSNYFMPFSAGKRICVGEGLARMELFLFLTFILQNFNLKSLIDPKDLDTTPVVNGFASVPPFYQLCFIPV

[15] = Clearance in ICR mouse plasma at 1 mg/kg, iv measured upto 8 hrs by LC-MS/MS analysis; type: ADME, organism-based; procedure, shortened: as §3
[16] = system: Mus musculus; assay: Effect on wild type mouse assessed as time taken for duration of self grooming at 5 mg/kg, ip pretreated for 10 mins in presence of SB269970 followed by compound addition and measured after 30 mins under 40 lux lighting (reference value: 43.7 +/- 10.8 sec); type: functional; settings: 0.5 h
[17] = AUClast in ICR mouse plasma at 10 mg/kg, ip measured upto 8 hrs by LC-MS/MS analysis; type: ADME, organism-based; design: route intraperitoneal, dose 10 mg/kg, time <=8; procedure, shortened: as §3
[18] = biological target: 5-hydroxytryptamine receptor 5A (Homo sapiens, UniProt P47898); assay: Binding affinity to 5-HT5AR (unknown origin); procedure, shortened: as §1
Sequence of 5-hydroxytryptamine receptor 5A (P47898 whole entry): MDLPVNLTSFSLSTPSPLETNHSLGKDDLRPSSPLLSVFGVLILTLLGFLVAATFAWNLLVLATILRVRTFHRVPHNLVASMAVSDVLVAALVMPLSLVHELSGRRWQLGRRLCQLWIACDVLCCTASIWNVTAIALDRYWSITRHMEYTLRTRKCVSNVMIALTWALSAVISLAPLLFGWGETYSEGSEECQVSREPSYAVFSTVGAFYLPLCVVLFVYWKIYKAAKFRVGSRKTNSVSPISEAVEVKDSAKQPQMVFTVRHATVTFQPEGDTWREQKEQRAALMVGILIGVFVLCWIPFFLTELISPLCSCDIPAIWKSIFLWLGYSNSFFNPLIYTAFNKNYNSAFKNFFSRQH

[19] = biological target: 5-hydroxytryptamine receptor 1E (Homo sapiens, UniProt P28566); assay: Binding affinity to 5-HT1ER (unknown origin); procedure, shortened: as §1
Sequence of 5-hydroxytryptamine receptor 1E (P28566 whole entry): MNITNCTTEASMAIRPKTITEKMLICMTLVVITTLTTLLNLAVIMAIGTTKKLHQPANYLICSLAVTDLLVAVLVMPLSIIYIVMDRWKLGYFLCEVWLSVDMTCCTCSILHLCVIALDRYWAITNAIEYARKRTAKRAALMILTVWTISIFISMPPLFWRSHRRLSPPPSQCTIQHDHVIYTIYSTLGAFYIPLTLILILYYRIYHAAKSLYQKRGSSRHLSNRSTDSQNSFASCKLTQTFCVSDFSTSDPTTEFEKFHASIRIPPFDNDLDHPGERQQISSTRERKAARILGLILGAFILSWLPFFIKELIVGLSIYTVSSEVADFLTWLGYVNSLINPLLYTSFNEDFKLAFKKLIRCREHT

[20] = biological target: CYP2D6 (Homo sapiens, UniProt P10635); assay: Inhibition of CYP2D6 in human liver microsomes assessed as remaining activity at 10 uM using dextromethorphan as substrate preincubated for 5 mins followed by addition of NADPH generating system and incubated for 15 mins by LC/MS relative to control; type: ADME; settings: probe dextromethorphan, time 20 min, read-out: Activity; procedure, shortened: as §2
Sequence of CYP2D6 (P10635 whole entry): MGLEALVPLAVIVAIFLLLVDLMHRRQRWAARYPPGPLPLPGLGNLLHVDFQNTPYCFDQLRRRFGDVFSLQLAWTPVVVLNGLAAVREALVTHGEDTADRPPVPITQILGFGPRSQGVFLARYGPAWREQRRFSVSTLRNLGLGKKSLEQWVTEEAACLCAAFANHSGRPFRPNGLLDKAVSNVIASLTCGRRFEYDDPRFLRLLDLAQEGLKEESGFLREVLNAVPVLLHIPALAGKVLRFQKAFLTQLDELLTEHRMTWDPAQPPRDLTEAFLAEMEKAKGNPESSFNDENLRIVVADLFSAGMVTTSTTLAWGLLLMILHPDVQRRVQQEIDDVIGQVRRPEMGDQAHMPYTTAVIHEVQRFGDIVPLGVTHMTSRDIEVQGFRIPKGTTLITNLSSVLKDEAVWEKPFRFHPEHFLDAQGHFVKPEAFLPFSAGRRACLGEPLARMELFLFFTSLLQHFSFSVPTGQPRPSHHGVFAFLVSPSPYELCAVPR

CCNCCc1ccc(Cl)c(-c2ccccc2OC)c1.Cl
remaining at 0.5 h, 1 µM [1]: 71.5% | Ki [2]: 0.52 µM | activity at 0.25 h, 10 µM [3]: > 100% | activity at 0.25 h, 10 µM [4]: 94.3% | Ki [5]: 0.0053 µM | Ki [6]: 0.13 µM | Tmax [7]: 24 min | half-life [8]: 30 min | Ki [9]: > 10 µM | MRT inf [10]: 42 min | Time [11]: 107 s | activity at 0.25 h, 10 µM [12]: 98.5% | Time [13]: 166 s | activity at 0.25 h, 10 µM [14]: 90.3% | clearance [15]: 28.7 L/h/kg | Time [16]: 70.8 s | AUC(0-t) at 8 h [17]: 0.442 µg·h/mL | Ki [18]: 0.7 µM | Ki [19]: 2.6 µM | activity at 0.25 h, 10 µM [20]: 88.7%
